Measurements as given in ChEMBL document CHEMBL5136968, “Posttranslational modifications of α-conotoxins: sulfotyrosine and C-terminal amidation stabilise structures and increase acetylcholine receptor binding” (RSC Med Chem, 2021).
Positions of bridges follow the written chain, without caps; N, C: chain ends. Non-standard residues stand in square brackets, D forms with d. Residues, ends and D or L forms follow the SMILES beside them. sY = N[C@@H](Cc1ccc(OS(=O)(=O)O)cc1)C(=O)O

What was measured:
[1] = Displacement of [3H]-epibatidine from Aplysia californica Acetylcholine-binding protein measured after 1 hr by liquid scintillation counter
In short: (§1)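 Recombinant AChBP expressed in E. coli (IPTG induction, 16 °C), coated onto wells at 1 ng μL−1. Incubated 1 h at 4 °C with [3H]-epibatidine (1 nM final) and increasing peptide in PBS with 0.05% BSA. Unbound ligand washed off; bound radioactivity counted by liquid scintillation. One-site competition fit gives Ki. Triplicate, three independent experiments; pKi as mean with 95% CI.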

[2] = target: Acetylcholine-binding protein (Lymnaea stagnalis, UniProt P58154); assay: Displacement of [3H]-epibatidine from Lymnaea stagnalis Acetylcholine-binding protein measured after 1 hr by liquid scintillation counter; in short: as §1
Sequence of Acetylcholine-binding protein (P58154 whole entry): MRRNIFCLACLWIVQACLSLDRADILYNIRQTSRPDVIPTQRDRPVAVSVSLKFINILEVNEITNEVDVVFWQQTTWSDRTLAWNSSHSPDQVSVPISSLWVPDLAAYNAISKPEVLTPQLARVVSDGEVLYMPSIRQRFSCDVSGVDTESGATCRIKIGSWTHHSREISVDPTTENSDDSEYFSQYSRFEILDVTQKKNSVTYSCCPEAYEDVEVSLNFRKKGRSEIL

Row | Structure (SMILES) | pKi [1] | Ki [2] [µM]
1 | CC(C)C[C@@H]1NC(=O)[C@H](CO)NC(=O)[C@@H]2CSSC[C@@H](C(N)=O)NC(=O)[C@H](Cc3ccc(O)cc3)NC(=O)[C@H](CC(=O)O)NC(=O)[C@@H]3CCCN3C(=O)[C@H](CC(N)=O)NC(=O)[C@H](CC(N)=O)NC(=O)[C@H](C)NC(=O)[C@H](C)NC(=O)[C@H](CSSC[C@H](NC(=O)CN)C(=O)N2)NC(=O)[C@@H]2CCCN2C(=O)[C@@H]2CCCN2C1=O (H-GCCSLPPCAANNPDYC-NH2; disulfide 2-8, 3-16) | 8.85 | 9.12
2 | CC(C)C[C@@H]1NC(=O)[C@H](CO)NC(=O)[C@@H]2CSSC[C@@H](C(=O)O)NC(=O)[C@H](Cc3ccc(O)cc3)NC(=O)[C@H](CC(=O)O)NC(=O)[C@@H]3CCCN3C(=O)[C@H](CC(N)=O)NC(=O)[C@H](CC(N)=O)NC(=O)[C@H](C)NC(=O)[C@H](C)NC(=O)[C@H](CSSC[C@H](NC(=O)CN)C(=O)N2)NC(=O)[C@@H]2CCCN2C(=O)[C@@H]2CCCN2C1=O (H-GCCSLPPCAANNPDYC-OH; disulfide 2-8, 3-16) | 7.51 | > 100
3 | CC(C)C[C@@H]1NC(=O)[C@H](CO)NC(=O)[C@@H]2CSSC[C@@H](C(N)=O)NC(=O)[C@H](Cc3ccc(OS(=O)(=O)O)cc3)NC(=O)[C@H](CC(=O)O)NC(=O)[C@@H]3CCCN3C(=O)[C@H](CC(N)=O)NC(=O)[C@H](CC(N)=O)NC(=O)[C@H](C)NC(=O)[C@H](C)NC(=O)[C@H](CSSC[C@H](NC(=O)CN)C(=O)N2)NC(=O)[C@@H]2CCCN2C(=O)[C@@H]2CCCN2C1=O (H-GCCSLPPCAANNPD[sY]C-NH2; disulfide 2-8, 3-16) | 8.92 | 3.8
4 | CC(C)C[C@@H]1NC(=O)[C@H](CO)NC(=O)[C@@H]2CSSC[C@@H](C(=O)O)NC(=O)[C@H](Cc3ccc(OS(=O)(=O)O)cc3)NC(=O)[C@H](CC(=O)O)NC(=O)[C@@H]3CCCN3C(=O)[C@H](CC(N)=O)NC(=O)[C@H](CC(N)=O)NC(=O)[C@H](C)NC(=O)[C@H](C)NC(=O)[C@H](CSSC[C@H](NC(=O)CN)C(=O)N2)NC(=O)[C@@H]2CCCN2C(=O)[C@@H]2CCCN2C1=O (H-GCCSLPPCAANNPD[sY]C-OH; disulfide 2-8, 3-16) | 8.33 | > 100
